Consider 14 molecules from ChEMBL document CHEMBL1139357, “Synthesis and anti-hepatitis B virus and anti-hepatitis C virus activities of 7-deazaneplanocin A analogues in vitro” (J Med Chem, 2009).

In series [1] the test system is Hepatitis B virus. Description: Antiviral activity against adefovir-resistant wild type HBV in human Huh7 cells after 4 days by intracellular HBV DNA replication assay. It counts as functional, organism-based. The conditions noted are these: Huh-7, 96 h. The essentials:
(§1)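 In a 5-day transient transfection assay, cells expressed wild-type or lamivudine- or adefovir-resistant HBV mutants. After 4 days of drug treatment, intracellular HBV DNA replication intermediates were quantified by Southern blot hybridization.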

Series [2] relates to Hepatitis B virus. The experiment in a line: Antiviral activity against adefovir-resistant HBV reverse transcriptase L180M mutant in human Huh7 cells after 4 days by intracellular HBV DNA replication assay. It counts as functional, organism-based. The conditions noted are these: Huh-7, 96 h. The method, boiled down: as §1
The test system of series [3] is Hepatitis B virus. The experiment in a line: Antiviral activity against adefovir-resistant HBV reverse transcriptase LM/reverse transcriptase MV double mutant in human Huh7 cells after 4 days by intracellular HBV DNA replication assay. Type of series: functional, organism-based. The conditions noted are these: Huh-7, 96 h. The method, boiled down: as §1
In series [4] the test system is Hepatitis B virus. The experiment in a line: Antiviral activity against adefovir-resistant HBV reverse transcriptase M204I mutant in human Huh7 cells after 4 days by intracellular HBV DNA replication assay. Type of series: functional, organism-based. The note with it: Huh-7, 96 h. The method, boiled down:
as §1

In series [5] the test system is Hepatitis B virus. Description: Antiviral activity against adefovir-resistant HBV reverse transcriptase M204V mutant in human Huh7 cells after 4 days by intracellular HBV DNA replication assay. It counts as functional, organism-based. The conditions noted are these: Huh-7, 96 h. The essentials:
as §1

In series [6] the test system is Hepatitis B virus. The experiment in a line: Antiviral activity against adefovir-resistant HBV reverse transcriptase 236T mutant in human Huh7 cells after 4 days by intracellular HBV DNA replication assay. It counts as functional, organism-based. The note with it: Huh-7, 96 h. The essentials: as §1
Series [7] can be described thus: Cytotoxicity against ET cells at 20uM. Type of series: cell-based. The essentials:
(§2)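 ET replicon cells seeded at 5000/well overnight without G418; serially diluted compound for 3 days; viability by tetrazolium-based CytoTox-1 proliferation assay. Four replicates; IC50 is the concentration cutting viability by 50%. Weak compounds given as percent of control at 20 µM.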

Series [8] deals with Hepatitis B virus. The experiment in a line: Antiviral activity against HBV in human HepG2(2.2.15) cells assessed as extracellular HBV virion DNA level after 24 hrs. Type of series: functional, organism-based. The conditions noted are these: HepG2 2.2.15, 24 h. The method, boiled down:
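Confluent HBV-producing 2.2.15 cell cultures were given nine consecutive daily doses of compound. Extracellular HBV DNA was measured by quantitative blot hybridization 24 h after the last dose. Cytotoxicity was read by neutral red uptake 24 h after the last dose.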

Series [9] in a line: Cytotoxicity against human HepG2(2.2.15) cells assessed as uptake of neutral red dye after 24 hrs. Type of series: cell-based. The conditions noted are these: HepG2 2.2.15, 24 h. The method, boiled down:
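2.2.15 cells, confluent, dosed daily for nine consecutive days; cytotoxicity by neutral red dye uptake 24 h after the last treatment.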

Series [10] concerns Hepatitis C virus. The experiment in a line: Antiviral activity against HCV in human Huh7 cells assessed as reduction of viral level after 5 days by RNA subgenomic replicon assay. The note with it: Huh-7, 120 h. Type of series: functional, organism-based, Hepacivirus hominis. The essentials:
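Huh-7 clone B subgenomic replicon cells seeded at 3000/well, compounds added in duplicate at two dilutions right after seeding; 5 days at 37 °C, 5% CO2. Total RNA isolated; replicon RNA and rRNA control amplified by multiplex one-step real-time RT-PCR. Activity as ΔCt versus no-drug control; EC50/EC90 for 50%/90% reduction.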

Series [11] in a line: Cytotoxicity against human Huh7 cells assessed as rRNA level after 5 days. Type of series: cell-based. The note with it: huh-7, 120 h. The method, boiled down:
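Huh-7 cells carrying a subgenomic HCV replicon (clone B) were seeded at 3000 cells/well. Compound was added in duplicate at two dilutions right after seeding, then cells were incubated 5 days at 37 °C, 5% CO2. Total RNA was isolated, and replicon RNA and an rRNA internal control were co-amplified by one-step multiplex real-time RT-PCR.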

For series [12], the system named is Hepatitis C virus. The experiment in a line: Antiviral activity against HCV in ET cells assessed as activity of luciferase reporter by subgenomic RNA replicon assay. It counts as functional, organism-based, Hepacivirus hominis. The method, boiled down:
(§3)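 ET replicon cells (dicistronic HCV replicon with firefly luciferase, three adaptive mutations) seeded at 5000/well overnight in DMEM without G418; serial compound dilutions added, 3 days incubation, luciferase read by Steady-Glo. Four replicates per point; EC50 is 50% luciferase inhibition. Marginal actives given as percent inhibition versus control at 20 µM.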
(A reporter such as luciferase makes a cellular process visible.)

Series [13] in a line: Cytotoxicity against ET cells. Type of series: cell-based. The conditions noted are these: for IC50: ET. The essentials: as §2
The subject of series [14] is Hepatitis B virus. Description: Antiviral activity against HBV in human HepG2(2.2.15) cells assessed as replication intermediates after 24 hrs. Type of series: functional, organism-based. The note with it: HepG2 2.2.15, 24 h. The essentials:
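Confluent 2.2.15 cultures in 96-well format given nine consecutive daily doses; HBV DNA quantified by blot hybridization 24 h after the last treatment.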

The subject of series [15] is Hepatitis B virus. The experiment in a line: Antiviral activity against lamivudine-resistant wild type HBV in human Huh7 cells after 4 days by intracellular HBV DNA replication assay. It counts as functional, organism-based. The note with it: Huh-7, 96 h. The method, boiled down:
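Transient transfection of HBV into cells, 5-day assay; compounds applied for 4 days, then intracellular HBV DNA replication intermediates quantified by Southern blot hybridization to derive EC50.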

The subject of series [16] is Hepatitis B virus. The experiment in a line: Antiviral activity against lamivudine-resistant HBV reverse transcriptase L180M mutant in human Huh7 cells after 4 days by intracellular HBV DNA replication assay. Type of series: functional, organism-based. The note with it: Huh-7, 96 h. The essentials:
as §1

The subject of series [17] is Hepatitis B virus. The experiment in a line: Antiviral activity against lamivudine-resistant HBV reverse transcriptase LM/reverse transcriptase MV double mutant in human Huh7 cells after 4 days by intracellular HBV DNA replication assay. The note with it: Huh-7, 96 h. Type of series: functional, organism-based. The method, boiled down:
as §1

The test system of series [18] is Hepatitis B virus. The experiment in a line: Antiviral activity against lamivudine-resistant HBV reverse transcriptase M204I mutant in human Huh7 cells after 4 days by intracellular HBV DNA replication assay. Type of series: functional, organism-based. The conditions noted are these: Huh-7, 96 h. The essentials:
as §1

Series [19] deals with Hepatitis B virus. Description: Antiviral activity against lamivudine-resistant HBV reverse transcriptase M204V mutant in human Huh7 cells after 4 days by intracellular HBV DNA replication assay. Type of series: functional, organism-based. The note with it: Huh-7, 96 h. The essentials:
as §1

Series [20] relates to Hepatitis B virus. The experiment in a line: Antiviral activity against lamivudine-resistant HBV reverse transcriptase 236T mutant in human Huh7 cells after 4 days by intracellular HBV DNA replication assay. The note with it: Huh-7, 96 h. Type of series: functional, organism-based. The essentials: as §1
The test system of series [21] is Hepatitis C virus. The experiment in a line: Antiviral activity against HCV in ET cells assessed as activity of luciferase reporter at 20 uM by subgenomic RNA replicon assay. It counts as functional, Hepacivirus hominis. The method, boiled down:
as §3

Series [22] is described as follows: Selectivity index, EC50 for HCV to IC50 for ET cells. It counts as functional. The method, boiled down: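 SI50 from ET replicon luciferase EC50 (3-day assay) and CytoTox-1 viability IC50, each averaged from four replicates.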

One may read the EC50 as the concentration giving half of the maximal effect. Turning to `Nc1ncnc2c1ncn2CCOCP(=O)(O)O` [ADEFOVIR], the EC50 in [1] was 1.3 µM; in series [2], 1.6 µM; in series [3], 1.6 µM; in series [4], 1.8 µM; in series [5], 1.5 µM; in series [6], 7.7 µM.

Usually IC50 stands for the midpoint of a concentration-inhibition curve. `Nc1ncnc2c1c([N+](=O)[O-])cn2[C@@H]1C=C(CO)[C@@H](O)[C@H]1O` came in with an Activity in [7] of 101.5%. The EC50 in series [8] is > 10 µM. Further, the IC50 in series [9] is > 300 µM.

As a reminder, the EC90 is the point of the concentration-response curve where the effect stands at 90%. What is called CC50 is the concentration giving 50% cytotoxicity. `Nc1ccn([C@@H]2O[C@H](CO)[C@@H](O)[C@]2(O)F)c(=O)n1`: in series [10], the EC50 was 1.7 µM and the EC90 was found to be 5.3 µM. Besides, the CC50 in series [11] is > 50 µM.

`C#Cc1cn([C@@H]2C=C(CO)[C@@H](O)[C@H]2O)c2ncnc(N)c12`: the EC50 was 20.1 µM in [12], 0.32 µM in series [8] and 1.8 µM in series [14]. Further, the IC50 in [13] was 48.9 µM; in series [9] it was > 300 µM.

On to `Nc1ccn([C@@H]2CS[C@H](CO)O2)c(=O)n1` [LAMIVUDINE], for which the concentration for a half-maximal effect (EC50) in series [8] is 0.048 µM; in series [14], 0.15 µM; in series [15], 0.2 µM; in [16], 10 µM; in series [17], > 100 µM; in [18], > 100 µM. For the same molecule, the 50% effective concentration (EC50) in series [19] is > 100 µM; in series [20], 0.3 µM; in series [1], 1.3 µM; in series [2], 1.6 µM; in series [3], 1.6 µM; in [4], 1.8 µM. Also, the EC50 is 1.5 µM in series [5] and 7.7 µM in series [6]. Besides, the half-inhibitory concentration (IC50) in series [9] is > 2000 µM.

On to `Nc1ncnc2c1c(Br)cn2[C@@H]1C=C(CO)[C@@H](O)[C@H]1O`, for which the EC50 in [12] is 16.7 µM; in series [8], > 10 µM. The results for the IC50 in series [13] and in series [9] were 41.7 µM and > 300 µM, respectively.

For the molecule `N#Cc1cn([C@@H]2C=C(CO)[C@@H](O)[C@H]2O)c2ncnc(N)c12`, the Activity in series [21] is 0.5%; in [7], 103.3%. In addition, the EC50 in series [8] was > 10 µM. In addition, the IC50 in series [9] was > 300 µM.

For `Nc1ncnc2c1c(F)cn2[C@@H]1C=C(CO)[C@@H](O)[C@H]1O`, the Activity in [21] is recorded as 9.5%; in series [13] (et), 112.7%. In addition, the EC50 in [8] was > 10 µM. In [9], the IC50 is > 300 µM.

As to `C=Cc1cn([C@@H]2C=C(CO)[C@@H](O)[C@H]2O)c2ncnc(N)c12`, the Activity in series [21] turned out to be 49.2%; in [7] it was 99.7%. Further, the concentration for a half-maximal effect (EC50) in series [8] worked out at 3.3 µM; in series [14], 10 µM. In series [9], the IC50 was > 300 µM.

As for `NC(=O)c1cn([C@@H]2C=C(CO)[C@@H](O)[C@H]2O)c2ncnc(N)c12`, the EC50 in [12] is 1.8 µM; in series [8] it was > 10 µM. Also, the IC50 in [13] was determined as 11.8 µM; in series [9] it was 300 µM.

Turning to `Nc1ncnc2c1c(Cl)cn2[C@@H]1C=C(CO)[C@@H](O)[C@H]1O`, the EC50 is 14.7 µM in series [12] and > 10 µM in series [8]. In addition, the half-inhibitory concentration (IC50) in series [13] is 50.1 µM; in series [9], > 300 µM.

Take `C[C@@]1(O)[C@H](O)[C@@H](CO)O[C@H]1n1ccc(N)nc1=O`: in [10], the EC50 is 3.5 µM and the EC90 turned out to be 11 µM. In addition, in series [11], the CC50 was > 50 µM.

In the case of `C[C@@]1(O)[C@H](O)[C@@H](CO)O[C@H]1n1cnc2c(N)ncnc21`, the EC50 in series [12] was found to be 0.15 µM. In addition, the IC50 in [13] is > 10 µM. Further, in series [22], the Ratio is > 66.7.

For `Nc1ncnc2c1c(I)cn2[C@@H]1C=C(CO)[C@@H](O)[C@H]1O`, the half-maximal effective concentration (EC50) stood at 2.1 µM in [12], 0.43 µM in series [8] and 1.6 µM in series [14]. Moreover, the IC50 in series [13] was 15 µM; in [9] it was > 300 µM.
